Test results reported in PMC4765894 (Journal of Medicinal Chemistry, 2015).
“Also recorded” adds a separate entry of the source.

Experiments:
HIF-1 = assay: Dual luciferase-reporter assay; assay type: cell-based, human; conditions: HEK-293T, 24 h; for IC50: Homo sapiens
Method in brief: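 HEK-293T seeded at 5 × 10^3 cells/well, attached 24 h, then transiently co-transfected with a firefly reporter carrying five HRE copies from the human VEGF promoter and a Renilla plasmid (pRL-SV40). Cells were then exposed to serially diluted test compound under 1% O2 for 24 h. Dual-Glo firefly read, then Stop & Glo Renilla read (10 min each). Firefly normalized to Renilla; three independent experiments.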

HIF-1α [1] = assay: Western blot of HIF-1α expression in HEK-293T cells under hypoxia; assay type: cell-based, human; conditions: 1 μM, hypoxia (1% O2), 24 h
Method in brief: (§1)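 HEK-293T cells were held under hypoxia (1% O2) for 24 h with or without test compound at 1 μM, with a normoxic comparison. Total protein lysates were resolved by SDS-PAGE and transferred to nitrocellulose. Membranes were blocked 30 min at room temperature in 5% skim milk/TBS-0.1% Tween-20, then given primary antibody overnight at 4 °C and HRP secondary 1 h at room temperature. Detection was chemiluminescent, with β-actin as internal control.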

HIF-1β = assay: Western blot of HIF-1β expression in HEK-293T cells under hypoxia; assay type: cell-based, human; conditions: 1 μM, 24 h
Method in brief: as §1

[2] = test system: cyclin-dependent kinase 6 (Cdk6); assay: Western blot of Cdk6; assay type: cell-based, human; conditions: 1 μM, hypoxic conditions, 24 h
Method in brief: as §1

VEGF mRNA = assay: Real-time PCR of VEGF mRNA under hypoxia; assay type: cell-based, human; conditions: 1 μM, hypoxic conditions, 24 h, normalized against β-actin
Method in brief: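 Cells were given test compound at 1 μM under hypoxic conditions for 24 h, with normoxic and hypoxic controls. Total RNA was extracted with TRIzol and cDNA made with MMLV reverse transcriptase. SYBR Green real-time PCR used 10-fold diluted cDNA and gene-specific primers: 2 min 50 °C, 10 min 95 °C, then 40 cycles of 15 s 95 °C and 1 min 60 °C. Mean CT values were normalized to β-actin; triplicate runs, averaged.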

HIF-1α [3] = conditions: 4T1 cells, hypoxic conditions, concentrations between 10 and 100 nM; cited from earlier work
VEGF secretion = conditions: cited from earlier work

SMILES | IC50 (HIF-1) | expression level of HIF-1α (HIF-1α [1]) | regulation of HIF-1β (HIF-1β) | protein level of Cdk6 [2] | also measured
COc1ccc([C@@H](O)[C@@H](C)Oc2ccc([C@H]3O[C@H](c4ccc(OC)c(OC)c4)[C@H](C)[C@H]3C)cc2OC)cc1OC [MA04, 4-O-methylsaucerneol] | – | significantly down-regulated; also recorded: inhibit the expression | did not regulate | decreased | VEGF mRNA levels (VEGF mRNA): significantly reduced
COc1cc([C@H]2O[C@H](c3ccc(O[C@H](C)C(=O)c4ccccc4)c(OC)c3)[C@H](C)[C@H]2C)ccc1O[C@H](C)C(=O)c1ccccc1 [MA11] | – | significantly down-regulated; also recorded: inhibit the expression | did not regulate | decreased | –
COc1ccc(C(=O)COc2ccc([C@H]3O[C@H](c4ccc(OCC(=O)c5ccc(OC)c(OC)c5)c(OC)c4)[C@H](C)[C@H]3C)cc2OC)cc1OC [MA07] | – | significantly down-regulated; also recorded: inhibit the expression | did not regulate | decreased | –

Further lines, with some results ahead:

IC50 (HIF-1) | SMILES | expression level of HIF-1α (HIF-1α [1]) | regulation of HIF-1β (HIF-1β) | protein level of Cdk6 [2] | also measured
0.73 µM | C#CCOc1cc(C(=O)[C@@H](C)Oc2ccc([C@H]3O[C@H](c4ccc(O[C@H](C)C(=O)c5ccc(C6(C(F)(F)F)N=N6)cc5)c(OC)c4)[C@H](C)[C@H]3C)cc2OC)ccc1OC [MA13] | – | – | – | –
2.32 µM | COc1ccc(C(=O)[C@@H](C)Oc2ccc([C@H]3O[C@H](c4ccc(O[C@H](C)C(=O)c5ccc(C6(C(F)(F)F)N=N6)cc5)c(OC)c4)[C@H](C)[C@H]3C)cc2OC)cc1OCCOCCOCCNC(=O)CCCC[C@@H]1SC[C@@H]2NC(=O)N[C@@H]21 [MA14] | – | – | – | –
> 10000 µM | COc1ccc(C(=O)COc2cc(C(=O)[C@@H](C)Oc3ccc([C@H]4O[C@H](c5ccc(O[C@H](C)C(=O)c6ccc(OC)c(OCC(=O)c7ccc(OC)c(OC)c7)c6)c(OC)c5)[C@H](C)[C@H]4C)cc3OC)ccc2OC)cc1OC [MA02] | – | – | – | HIF-1 inhibitory activity in luciferase assay (in words) (HIF-1; hypoxia (1% O2)): almost inactive
0.011 ± 0.003 µM | COc1ccc([C@@H](O)[C@@H](C)Oc2ccc([C@H]3O[C@H](c4ccc(O[C@H](C)[C@H](O)c5ccc(OC)c(OC)c5)c(OC)c4)[C@H](C)[C@H]3C)cc2OC)cc1OC [compound 1, manassantin A, reference compound] | inhibit the expression | did not regulate | – | hypoxia-induced HIF-1α expression (HIF-1α [3]): significantly inhibited; HIF-1 regulated VEGF secretion (VEGF secretion): dramatically reduced
